These results are taken from ChEMBL document CHEMBL3785003, “Di- and Triterpenoids from the Leaves of Casearia balansae and Neurite Outgrowth Promoting Effects of PC12 Cells” (J Nat Prod, 2016).

Active and inactive are the calls of the source. No cut-off for these calls is given here. Where only a bound is given, the exact number is not on record here.

The first assay concerns PC-12. Description: Induction of neutrite outgrowth of rat PC12 cells after 96 hrs in absence of NGF by phase contrast microscopic analysis. The assay is classed as functional, cell-based.
Conditions: not given
The gist of the method: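 Poly-L-lysine-seeded PC12 cells (3 × 10^4 cells/well) in 1% FBS/1% horse serum test medium with graded compound concentrations for 96 h. Neurites at least one cell-body diameter counted as neurite-bearing under phase contrast. At least 100 cells per field, three fields per well, six wells per sample. Result expressed as percentage of total cells.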
For `CC(C)=CCC(=O)[C@](C)(O)[C@H]1CC[C@@]2(C)[C@@H]3CC=C4[C@@H](C[C@H](O)C(=O)C4(C)C)[C@]3(C)C(=O)C[C@]12C`, the result was inactive.

The next assay deals with PC-12. Description: Induction of NGF-mediated neutrite outgrowth of rat PC12 cells after 96 hrs by phase contrast microscopic analysis. The assay is classed as functional, cell-based.
Conditions: not given
In short, it runs like this: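 PC12 cells grown at 37 °C in DMEM with 5% heat-inactivated FBS and 5% horse serum, dissociated with 1 mM EGTA in PBS, seeded on poly-L-lysine (3 × 10^4 cells/well). After 24 h, switched to 1% FBS/1% HS medium with NGF 20 ng/mL plus test concentrations. Scored as % neurite-bearing cells; EC50 by regression; triplicate.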
For `CC(C)=CCC(=O)[C@](C)(O)[C@H]1CC[C@@]2(C)[C@@H]3CC=C4[C@@H](C[C@H](O)C(=O)C4(C)C)[C@]3(C)C(=O)C[C@]12C`, the result was inactive.

The assay is the same for the next values; noted with them: PC-12, 96 h.
As usually defined, the EC50 is the concentration giving half of the maximal effect. `C=CC(=C)CC[C@]1(C)[C@H](C)C[C@H](OC)[C@@]23C(=C[C@@H](O)C[C@@H]12)[C@@H](OC)O[C@H]3OC` showed a concentration giving a half-maximal response (EC50) of 5.4 µM.
On the same count and under the same terms, next, `CC(C)=CCC[C@](C)(O)[C@H]1CC[C@@]2(C)[C@@H]3CC=C4[C@@H](C[C@H](O)C(=O)C4(C)C)[C@]3(C)C(=O)C[C@]12C`: 10 µM; `C=C(C)[C@@H](C)C[C@@H](O)[C@@H](C)[C@H]1CC[C@@]2(C)[C@@H]3CCC4=C(C[C@]35O[C@@H]5C[C@]12C)C(=O)C[C@H](O)C4(C)C`: over 50 µM.
`C=CC(=C)CC[C@]1(C)[C@H](C)C[C@H](OC)[C@@]23C(=C[C@@H](OC(C)=O)C[C@@H]12)[C@@H](OC(=O)CCC)O[C@@H]3OC(C)=O`: the concentration for a half-maximal effect (EC50) was determined as 5.2 µM.
For the compound `C=CC(=C)CC[C@]1(C)[C@H](C)C[C@H](OC)[C@@]23C(=C[C@@H](O)C[C@@H]12)[C@@H](OC)O[C@H]3OC(C)=O`, the EC50 was 8.3 µM.
In turn, `CC(=O)[C@H]1CC[C@@]2(C)[C@@H]3CC=C4[C@@H](C[C@H](O)C(=O)C4(C)C)[C@]3(C)C(=O)C[C@]12C` showed an EC50 of over 50 µM.
Compound `CC(C)=CCC[C@](C)(O)[C@H]1CC[C@@]2(C)[C@@H]3CC=C4[C@@H](CCC(=O)C4(C)C)[C@]3(C)C(=O)C[C@]12C` returned an EC50 of over 50 µM.
`CC(C)(O)/C=C/C(=O)[C@](C)(O)[C@H]1CC[C@@]2(C)[C@@H]3CC=C4[C@@H](C[C@H](O)C(=O)C4(C)C)[C@]3(C)C(=O)C[C@]12C` yielded an EC50 of over 50 µM.
In the case of `C=CC(=C)CC[C@]1(C)[C@H](C)C[C@H](OC)[C@@]23C(=C[C@H](O)C[C@@H]12)[C@@H](OC)O[C@@H]3OC(C)=O`, the EC50 is 2.9 µM.
